We go through 1 compound from PMC6099226 (Diabetes, Obesity & Metabolism, 2018).

Assay type in all cases: in vivo, human
Series [1] concerns adults with T2DM. Briefly: Exposure-response analysis of elevated serum calcitonin. In a few lines: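 Serum calcitonin was measured by chemiluminescent immunometric assay (range 2.0–2000 pg/mL). Only participants with normal baseline values and post-baseline data were included, without imputation. The proportion with elevated calcitonin at any time until end-of-treatment was plotted with 95% CI against Cavg quantiles, with placebo at zero exposure. A covariate-adjusted exposure-response model was fitted.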

In series [2] the test system is adults with T2DM. In words: Analysis of GI AEs. In a few lines: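 Adults with T2DM from four phase III trials received once-weekly subcutaneous injections, escalated every 4 weeks (0.25, 0.5, 1.0 mg). Nausea reports were counted from baseline to week 30. Proportions were plotted against time by dose, with each dose split into high/low exposure halves by Cavg at the maintenance dose. Logistic regression adjusted for trial, sex, age group, escalation regimen and Japanese race. LOCF and completer sensitivity analyses were run.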

A short description of series [3]: Semaglutide exposure: average steady-state concentration. Conditions: mean Cavg at steady state. In a few lines:
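Plasma samples were taken 4–5 times per participant, at weeks 4, 8, 16 and 30, plus week 56 except in SUSTAIN 1. Assay was validated LC-MS/MS with LLOQ 0.729 nmol/L; samples below it were excluded. Average steady-state concentration at the randomized once-weekly subcutaneous maintenance dose was derived from individual clearance estimates of a population-PK analysis.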

Series [4] deals with adults with T2DM. Conditions: semaglutide 0.5 and 1.0 mg.

Molecules are shown by their SMILES.

With `CC[C@H](C)[C@H](NC(=O)[C@H](Cc1ccccc1)NC(=O)[C@H](CCC(=O)O)NC(=O)[C@H](CCCCNC(=O)COCCOCCNC(=O)COCCOCCNC(=O)CC[C@H](NC(=O)CCCCCCCCCCCCCCCCC(=O)O)C(=O)O)NC(=O)[C@H](C)NC(=O)[C@H](C)NC(=O)[C@H](CCC(N)=O)NC(=O)CNC(=O)[C@H](CCC(=O)O)NC(=O)[C@H](CC(C)C)NC(=O)[C@H](Cc1ccc(O)cc1)NC(=O)[C@H](CO)NC(=O)[C@H](CO)NC(=O)[C@@H](NC(=O)[C@H](CC(=O)O)NC(=O)[C@H](CO)NC(=O)[C@@H](NC(=O)[C@H](Cc1ccccc1)NC(=O)[C@@H](NC(=O)CNC(=O)[C@H](CCC(=O)O)NC(=O)C(C)(C)NC(=O)[C@@H](N)Cc1cnc[nH]1)[C@@H](C)O)[C@@H](C)O)C(C)C)C(=O)N[C@@H](C)C(=O)N[C@@H](Cc1c[nH]c2ccccc12)C(=O)N[C@@H](CC(C)C)C(=O)N[C@H](C(=O)N[C@@H](CCCNC(=N)N)C(=O)NCC(=O)N[C@@H](CCCNC(=N)N)C(=O)NCC(=O)O)C(C)C` [semaglutide], the “proportion of participants with serum calcitonin concentrations above the reference ranges” value in the series with adults with T2DM [1] (any time after baseline until end‐of‐treatment, 36 of 1395 participants, placebo data included in the analysis) is recorded as 2.6%. Besides, the “dependence of elevated calcitonin levels on exposure” value in the series on adults with T2DM [1] (range of exposures achieved with 0.5 and 1.0 mg, no effect vs placebo) was “independent of exposure”. The “proportion of participants reporting nausea” value with adults with T2DM [2] (during the first 4 weeks, also for participants with high exposure) is listed as below 7%. In addition, the “concentration of semaglutide estimated to be tolerated without nausea by 95% of participants” value in the series with adults with T2DM [2] (week 1) was below 5 nM; in the series on adults with T2DM [2] (week 30), above 30 nM. Besides, the Semaglutide exposure amounted to 15.0 nmol/L in series [3] (All men, dose 0.5 mg once weekly); 29.9 nmol/L in series [3] (All men, dose 1.0 mg once weekly); 15.3 nmol/L in series [3] (All participants, dose 0.5 mg once weekly); 30.6 nmol/L in series [3] (All participants, dose 1.0 mg once weekly); 15.9 nmol/L in series [3] (All women, dose 0.5 mg once weekly); 31.7 nmol/L in series [3] (All women, dose 1.0 mg once weekly). Further, in the series on adults with T2DM [4], the “increase from baseline to end‐of‐trial in mean resting pulse rate” value is recorded as 2−4 bpm.
